{
  "source": "paper PMC6850587",
  "about": "(Neurogastroenterology and Motility, 2019)",
  "key": {"[1]": {"biological_target": "T1, rat recombinant μ-opioid receptor (Rattus norvegicus, UniProt P33535)", "T1 sequence (P33535 whole entry)": "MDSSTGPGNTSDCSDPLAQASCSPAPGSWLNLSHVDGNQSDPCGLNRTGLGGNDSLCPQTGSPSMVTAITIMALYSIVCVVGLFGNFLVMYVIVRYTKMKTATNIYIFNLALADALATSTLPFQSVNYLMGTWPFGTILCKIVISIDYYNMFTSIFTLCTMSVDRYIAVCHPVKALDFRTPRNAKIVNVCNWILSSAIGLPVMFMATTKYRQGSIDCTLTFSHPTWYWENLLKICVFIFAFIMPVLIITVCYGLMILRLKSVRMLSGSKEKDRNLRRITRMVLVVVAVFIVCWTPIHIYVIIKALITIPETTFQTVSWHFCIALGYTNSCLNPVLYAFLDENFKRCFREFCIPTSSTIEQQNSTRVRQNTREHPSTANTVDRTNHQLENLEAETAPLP", "assay": "[…]-GTPγS binding functional assay", "assay_type": "biochemical", "details": "antagonist mode, against agonist"}, "[2]": {"biological_target": "T2, rat recombinant κ-opioid receptor (Rattus norvegicus, UniProt P34975)", "T2 sequence (P34975 whole entry)": "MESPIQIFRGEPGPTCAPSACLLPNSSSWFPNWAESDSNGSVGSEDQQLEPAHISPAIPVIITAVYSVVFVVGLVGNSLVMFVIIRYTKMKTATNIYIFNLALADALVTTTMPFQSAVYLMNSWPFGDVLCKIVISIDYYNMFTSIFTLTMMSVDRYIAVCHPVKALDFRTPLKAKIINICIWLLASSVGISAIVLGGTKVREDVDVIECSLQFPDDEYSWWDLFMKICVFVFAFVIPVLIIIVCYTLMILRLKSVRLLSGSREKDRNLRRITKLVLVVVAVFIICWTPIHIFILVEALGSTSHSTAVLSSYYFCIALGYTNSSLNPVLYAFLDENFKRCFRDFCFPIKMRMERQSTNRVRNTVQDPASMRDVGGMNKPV", "assay": "[…]-GTPγS binding functional assay", "assay_type": "biochemical"}, "[3]": {"biological_target": "T3, recombinant human δ-opioid receptor (Homo sapiens, UniProt P41143)", "T3 sequence (P41143 whole entry)": "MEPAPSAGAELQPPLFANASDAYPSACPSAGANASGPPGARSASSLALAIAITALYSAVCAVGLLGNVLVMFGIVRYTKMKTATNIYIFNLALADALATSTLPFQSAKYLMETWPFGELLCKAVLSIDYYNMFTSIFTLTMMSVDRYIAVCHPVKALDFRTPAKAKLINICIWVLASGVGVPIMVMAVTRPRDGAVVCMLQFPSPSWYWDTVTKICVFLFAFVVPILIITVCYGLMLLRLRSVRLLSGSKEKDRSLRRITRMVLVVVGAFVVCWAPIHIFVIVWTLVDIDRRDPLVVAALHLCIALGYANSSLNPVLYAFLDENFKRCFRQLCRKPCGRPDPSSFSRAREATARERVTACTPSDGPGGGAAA", "assay": "[…]-GTPγS binding functional assay", "assay_type": "biochemical"}, "[4]": {"biological_target": "T2, rat recombinant κ-opioid receptor", "assay": "[…]-GTPγS binding functional assay", "assay_type": "biochemical", "remark": "listed apart in the source"}, "[5]": {"biological_target": "T4, recombinant human μ-opioid receptor (Homo sapiens, UniProt P35372)", "T4 sequence (P35372 whole entry)": "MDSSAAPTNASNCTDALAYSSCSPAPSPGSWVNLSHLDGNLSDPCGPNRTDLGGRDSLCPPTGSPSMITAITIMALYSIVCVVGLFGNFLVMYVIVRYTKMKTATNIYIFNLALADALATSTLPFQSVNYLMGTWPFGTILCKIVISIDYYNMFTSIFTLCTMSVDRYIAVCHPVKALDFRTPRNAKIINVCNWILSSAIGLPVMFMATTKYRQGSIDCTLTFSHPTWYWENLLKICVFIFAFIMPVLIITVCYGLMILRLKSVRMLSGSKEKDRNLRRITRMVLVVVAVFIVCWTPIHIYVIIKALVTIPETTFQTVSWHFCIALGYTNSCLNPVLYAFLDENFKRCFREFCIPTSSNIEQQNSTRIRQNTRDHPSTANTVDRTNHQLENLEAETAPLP", "assay": "[…]-GTPγS binding functional assay", "assay_type": "biochemical", "details": "antagonist mode, against agonist"}, "[6]": {"biological_target": "T5, rat recombinant δ-opioid receptor (Rattus norvegicus, UniProt P33533)", "T5 sequence (P33533 whole entry)": "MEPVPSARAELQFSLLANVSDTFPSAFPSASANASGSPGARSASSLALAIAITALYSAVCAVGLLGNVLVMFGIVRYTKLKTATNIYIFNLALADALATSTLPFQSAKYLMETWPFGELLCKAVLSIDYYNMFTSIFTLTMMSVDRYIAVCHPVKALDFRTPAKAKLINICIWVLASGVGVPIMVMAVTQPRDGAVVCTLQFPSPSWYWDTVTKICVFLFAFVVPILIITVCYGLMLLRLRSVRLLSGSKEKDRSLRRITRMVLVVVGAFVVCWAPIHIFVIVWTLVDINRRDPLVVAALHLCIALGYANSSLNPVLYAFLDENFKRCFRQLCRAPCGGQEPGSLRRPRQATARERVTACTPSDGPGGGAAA", "assay": "radioligand displacement, [3H]-DADLE", "assay_type": "binding", "procedure,_shortened": "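δ-Opioid receptor sites labelled with [³H]-DADLE and displaced by test compound. The IC₅₀ is the concentration inhibiting 50% of specific binding. Ki = IC₅₀/(1 + L/Kd), where L is the radioligand concentration and the radioligand Kd comes from Scatchard plot analysis. Duplicate measurements in two or three independent experiments; data where fitting failed were excluded.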"}, "[7]": {"biological_target": "T3, recombinant human δ-opioid receptor", "assay": "radioligand displacement, [3H]-DADLE", "assay_type": "binding"}, "[8]": {"biological_target": "T5, rat recombinant δ-opioid receptor", "assay": "[…]-GTPγS binding functional assay", "assay_type": "biochemical"}, "[9]": {"biological_target": "T6, recombinant human κ-opioid receptor (Homo sapiens, UniProt P41145)", "T6 sequence (P41145 whole entry)": "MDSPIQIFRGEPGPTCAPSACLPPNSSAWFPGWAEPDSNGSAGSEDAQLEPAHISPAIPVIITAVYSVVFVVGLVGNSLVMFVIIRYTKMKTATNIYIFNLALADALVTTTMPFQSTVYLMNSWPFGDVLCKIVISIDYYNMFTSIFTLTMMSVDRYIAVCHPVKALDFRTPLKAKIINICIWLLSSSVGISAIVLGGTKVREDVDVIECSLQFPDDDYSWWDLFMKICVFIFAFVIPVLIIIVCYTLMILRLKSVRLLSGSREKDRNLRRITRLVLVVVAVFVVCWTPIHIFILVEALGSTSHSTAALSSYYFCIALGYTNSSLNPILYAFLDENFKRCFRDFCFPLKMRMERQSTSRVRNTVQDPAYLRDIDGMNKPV", "assay": "[…]-GTPγS binding functional assay", "assay_type": "biochemical", "details": "antagonist mode, against agonist"}, "[10]": {"biological_target": "T1, rat recombinant μ-opioid receptor", "assay": "[…]-GTPγS binding functional assay", "assay_type": "biochemical"}, "[11]": {"biological_target": "T4, recombinant human μ-opioid receptor", "assay": "[…]-GTPγS binding functional assay", "assay_type": "biochemical"}, "[12]": {"biological_target": "T1, rat recombinant μ-opioid receptor", "assay": "radioligand displacement, [3H]-DAMGO", "assay_type": "binding"}, "[13]": {"biological_target": "T2, rat recombinant κ-opioid receptor", "assay": "[…]-GTPγS binding functional assay", "assay_type": "biochemical", "details": "antagonist mode, against agonist"}, "[14]": {"biological_target": "T6, recombinant human κ-opioid receptor", "assay": "radioligand displacement, [3H]-U-69, […]", "assay_type": "binding"}, "[15]": {"biological_target": "T3, recombinant human δ-opioid receptor", "assay": "[…]-GTPγS binding functional assay", "assay_type": "biochemical", "details": "antagonist mode, against agonist"}, "[16]": {"biological_target": "T5, rat recombinant δ-opioid receptor", "assay": "[…]-GTPγS binding functional assay", "assay_type": "biochemical", "details": "antagonist mode, against agonist"}, "[17]": {"biological_target": "T6, recombinant human κ-opioid receptor", "assay": "[…]-GTPγS binding functional assay", "assay_type": "biochemical"}, "[18]": {"biological_target": "T4, recombinant human μ-opioid receptor", "assay": "radioligand displacement, [3H]-DAMGO", "assay_type": "binding"}},
  "data": [
    {"smiles": "CC(C)(NC(=O)C1=C(O)[C@@H]2Oc3c(O)ccc4c3[C@@]23CCN(CC2CC2)[C@H](C4)[C@]3(O)C1)c1nc(-c2ccccc2)no1", "note": "[naldemedine]", "values": [
      {"measurement": "Antagonist activity (nmol L^-1) / μ", "setting": "[1]", "value": "0.56 ± 0.02", "unit": "nmol/L"},
      {"measurement": "IC50", "setting": "[2]", "value": "12.2 ± 0.57", "unit": "nM"},
      {"measurement": "EC50", "setting": "[3]", "value": "> 10", "unit": "µM"},
      {"measurement": "EC50", "setting": "[4]", "value": "> 10", "unit": "µM"},
      {"measurement": "Antagonist activity (nmol L^-1) / μ", "setting": "[5]", "value": "0.50 ± 0.05", "unit": "nmol/L"},
      {"measurement": "Ki", "setting": "[6]", "value": "0.96 ± 0.06", "unit": "nM"},
      {"measurement": "Ki", "setting": "[7]", "value": "0.43 ± 0.08", "unit": "nM"},
      {"measurement": "EC50", "setting": "[8]", "value": "> 10", "unit": "µM"},
      {"measurement": "Antagonist activity (nmol L^-1) / κ", "setting": "[9]", "value": 0.44, "unit": "nmol/L"},
      {"measurement": "EC50", "setting": "[10]", "value": "> 10", "unit": "µM"},
      {"measurement": "EC50", "setting": "[11]", "value": "> 10", "unit": "µM"},
      {"measurement": "Ki", "setting": "[12]", "value": "1.4 ± 0.24", "unit": "nM"},
      {"measurement": "Antagonist activity (nmol L^-1) / κ", "setting": "[13]", "value": "0.49 ± 0.02", "unit": "nmol/L"},
      {"measurement": "Ki", "setting": "[14]", "value": 0.94, "unit": "nM"},
      {"measurement": "Antagonist activity (nmol L^-1) / δ", "setting": "[15]", "value": "0.27 ± 0.03", "unit": "nmol/L"},
      {"measurement": "Antagonist activity (nmol L^-1) / δ", "setting": "[16]", "value": "0.22 ± 0.02", "unit": "nmol/L"},
      {"measurement": "EC50", "setting": "[17]", "value": "> 10", "unit": "µM"},
      {"measurement": "Ki", "setting": "[18]", "value": "0.34 ± 0.03", "unit": "nM"}
    ]}
  ]
}
